Experimental data published in ChEMBL document CHEMBL2412956, “Synthesis and biological activity evaluation of 5-pyrazoline substituted 4-thiazolidinones” (Eur J Med Chem, 2013).

Experiments:
Format in all cases: functional
[1] = test system: K562; test: Cytotoxicity against human K562 cells assessed as cell growth at 10 uM after 48 hrs by SRB assay relative to control; details: K562, 48 h, read-out: Activity
Summary of the method: (§1)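 This was the NCI primary screen, with compound added once at 10⁻⁵ M and cultures incubated for 48 h. The endpoint was sulforhodamine B protein staining. Results are expressed as percent growth of treated cells relative to untreated control cells.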

[2] = test system: RPMI-8226; test: Cytotoxicity against human RPMI8226 cells assessed as cell growth at 10 uM after 48 hrs by SRB assay relative to control; details: RPMI-8226, 48 h, read-out: Activity; summary of the method: as §1
[3] = test system: SR; test: Cytotoxicity against human SR cells assessed as cell growth at 10 uM after 48 hrs by SRB assay relative to control; details: read-out: Activity
Summary of the method: (§2)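 Single-dose NCI screen: compound at 10⁻⁵ M added to tumor cell cultures and incubated for 48 h. The SRB protein-binding dye end point was read spectrophotometrically. Results are percent growth of treated cells relative to untreated controls.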

[4] = test system: LOX IMVI; test: Cytotoxicity against human LOXIMVI cells assessed as cell growth at 10 uM after 48 hrs by SRB assay relative to control; details: read-out: Activity; summary of the method: as §1
[5] = test system: SF-295; test: Cytotoxicity against human SF295 cells after 48 hrs by SRB assay; details: SF-295, 48 h
Summary of the method: (§3)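 This was the NCI 60-cell-line five-dose screen, using 10-fold dilutions from 100 to 0.01 μM and continuous 48-h exposure. Growth was read by sulforhodamine B protein staining relative to time-zero and untreated controls. […] Where an endpoint was not reached, the value was given as beyond the range tested.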

[6] = test system: K562; test: Cytotoxicity against human K562 cells after 48 hrs by SRB assay; details: K562, 48 h; summary of the method: as §3
[7] = test system: KM12; test: Cytotoxicity against human KM12 cells assessed as cell growth at 10 uM after 48 hrs by SRB assay relative to control; details: KM12, 48 h, read-out: Activity; summary of the method: as §1
[8] = test system: MOLT-4; test: Cytotoxicity against human MOLT4 cells assessed as cell growth at 10 uM after 48 hrs by SRB assay relative to control; details: MOLT-4, 48 h, read-out: Activity; summary of the method: as §1
[9] = test system: KM12; test: Cytotoxicity against human KM12 cells after 48 hrs by SRB assay; details: KM12, 48 h; summary of the method: as §3
[10] = test system: U-251; test: Cytotoxicity against human U251 cells after 48 hrs by SRB assay; details: U-251, 48 h
Summary of the method: (§4)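 NCI 60-cell-line panel, five 10-fold concentrations from 100 μM to 0.01 μM (10⁻⁴ to 10⁻⁸ M) with 48-h continuous exposure. Growth was read by SRB protein staining against time-zero and untreated controls. […] Values beyond the tested range are expressed as greater or less than the limit.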

[11] = test system: HCT-116; test: Cytotoxicity against human HCT116 cells after 48 hrs by SRB assay; details: HCT-116, 48 h; summary of the method: as §3
[12] = test system: SF-295; test: Cytotoxicity against human SF295 cells assessed as cell growth at 10 uM after 48 hrs by SRB assay relative to control; details: SF-295, 48 h, read-out: Activity; summary of the method: as §1
[13] = test system: LOX IMVI; test: Cytotoxicity against human LOXIMVI cells after 48 hrs by SRB assay; summary of the method: as §3
[14] = test system: T47D; test: Cytotoxicity against human T47D cells assessed as cell growth at 10 uM after 48 hrs by SRB assay relative to control; details: read-out: Activity; summary of the method: as §2
[15] = test system: PC-3; test: Cytotoxicity against human PC3 cells after 48 hrs by SRB assay; details: PC-3, 48 h; summary of the method: as §3
[16] = test system: CCRF-CEM; test: Cytotoxicity against human CCRF-CEM cells assessed as cell growth at 10 uM after 48 hrs by SRB assay relative to control; details: read-out: Activity; summary of the method: as §1
[17] = test system: RPMI-8226; test: Cytotoxicity against human RPMI8226 cells after 48 hrs by SRB assay; details: RPMI-8226, 48 h; summary of the method: as §3
[18] = test system: HL-60(TB); test: Cytotoxicity against human HL-60(TB) cells assessed as cell growth at 10 uM after 48 hrs by SRB assay relative to control; details: HL-60, 48 h, read-out: Activity; summary of the method: as §1
[19] = test system: UACC-62; test: Cytotoxicity against human UACC62 cells after 48 hrs by SRB assay; details: UACC-62, 48 h; summary of the method: as §4
[20] = test system: MCF7; test: Cytotoxicity against human MCF7 cells assessed as cell growth at 10 uM after 48 hrs by SRB assay relative to control; details: MCF7, 48 h, read-out: Activity; summary of the method: as §1
[21] = test system: CCRF-CEM; test: Cytotoxicity against human CCRF-CEM cells after 48 hrs by SRB assay; summary of the method: as §3
[22] = test system: RXF 393; test: Cytotoxicity against human RXF393 cells assessed as cell growth at 10 uM after 48 hrs by SRB assay relative to control; details: RXF 393, 48 h, read-out: Activity; summary of the method: as §1
[23] = test system: HL-60(TB); test: Cytotoxicity against human HL-60(TB) cells after 48 hrs by SRB assay; details: HL-60, 48 h; summary of the method: as §3
[24] = test system: SR; test: Cytotoxicity against human SR cells after 48 hrs by SRB assay; summary of the method: as §4
[25] = test system: PC-3; test: Cytotoxicity against human PC3 cells assessed as cell growth at 10 uM after 48 hrs by SRB assay relative to control; details: PC-3, 48 h, read-out: Activity; summary of the method: as §1
[26] = test system: MDA-MB-435; test: Cytotoxicity against human MDA-MB-435 cells after 48 hrs by SRB assay; details: MDA-MB-435, 48 h; summary of the method: as §3
[27] = test system: OVCAR-3; test: Cytotoxicity against human OVCAR3 cells assessed as cell growth at 10 uM after 48 hrs by SRB assay relative to control; details: OVCAR-3, 48 h, read-out: Activity; summary of the method: as §1
[28] = test system: HOP-62; test: Cytotoxicity against human HOP62 cells after 48 hrs by SRB assay; details: HOP-62, 48 h; summary of the method: as §3
[29] = test system: OVCAR-3; test: Cytotoxicity against human OVCAR3 cells after 48 hrs by SRB assay; details: OVCAR-3, 48 h; summary of the method: as §3
[30] = test system: HCT-15; test: Cytotoxicity against human HCT15 cells after 48 hrs by SRB assay; details: HCT-15, 48 h; summary of the method: as §3
[31] = test system: HOP-92; test: Cytotoxicity against human HOP92 cells assessed as cell growth at 10 uM after 48 hrs by SRB assay relative to control; details: HOP-92, 48 h, read-out: Activity; summary of the method: as §1
[32] = test system: DU-145; test: Cytotoxicity against human DU145 cells after 48 hrs by SRB assay; details: DU-145, 48 h; summary of the method: as §3
[33] = test system: 786-0; test: Cytotoxicity against human 786-0 cells after 48 hrs by SRB assay; details: 786-0, 48 h; summary of the method: as §3
[34] = test system: NCI-H460; test: Cytotoxicity against human NCI-H460 cells after 48 hrs by SRB assay; details: NCI-H460, 48 h; summary of the method: as §3

## COc1ccc(C2CC(c3ccccc3)=NN2C(=O)/C=C2\SC(=O)NC2=O)cc1 (centres undefined)
[1]
  growth at 10 µM: 58.2%
[2]
  growth at 10 µM: 58.9%
[3]
  growth at 10 µM: 39.1%
[4]
  growth at 10 µM: 55.7%

## COc1ccc(C2=NN(C(=O)/C=C3\SC(=O)NC3=O)C(c3ccccc3O)C2)cc1 (centres undefined)
[5]
  GI50: 2.99 µM
  TGI: 10 µM
[6]
  GI50: 4.58 µM
  TGI: 100 µM
[7]
  growth at 10 µM: 29.9%
[8]
  growth at 10 µM: 16.5%
[9]
  GI50: 4.76 µM
  TGI: 15.3 µM
[10]
  GI50: 4.29 µM
  TGI: 16.6 µM
[1]
  growth at 10 µM: 33.2%
[11]
  GI50: 4.56 µM
  TGI: 16.4 µM
[12]
  growth at 10 µM: -13.4%
[13]
  GI50: 3.21 µM
  TGI: 17.9 µM
[14]
  growth at 10 µM: 38%
[15]
  GI50: 4.63 µM
  TGI: 44.4 µM
[16]
  growth at 10 µM: 19.5%
[17]
  GI50: 2.12 µM
  TGI: 6.91 µM
[18]
  growth at 10 µM: -27.3%
[19]
  GI50: 2.83 µM
  TGI: 9.28 µM
[20]
  growth at 10 µM: 30.3%
[21]
  GI50: 2.85 µM
  TGI: 11.3 µM
[22]
  growth at 10 µM: 31.4%
[23]
  GI50: 3.35 µM
  TGI: 9.14 µM
[24]
  GI50: 2.85 µM
  TGI: 9.02 µM
[25]
  growth at 10 µM: 33.6%
[26]
  GI50: 3.91 µM
  TGI: 31.7 µM
[27]
  growth at 10 µM: 36.4%
[28]
  GI50: 4.85 µM
  TGI: 19.8 µM
[29]
  GI50: 3.17 µM
  TGI: 11 µM
[30]
  GI50: 4.85 µM
  TGI: 24.6 µM
[31]
  growth at 10 µM: 37.8%
[32]
  GI50: 4.64 µM
  TGI: 18.4 µM
[33]
  GI50: 2.96 µM
  TGI: 13.5 µM
[34]
  GI50: 4.18 µM
  TGI: 18.7 µM
